The record followed here is ChEMBL document CHEMBL1123752, “Hexahydro-1H-1-pyrindines from acid rearrangement of 9-alkylidene-5-(m-methoxyphenyl)-2-methylmorphans. A new structural type of narcotic antagonists” (J Med Chem, 1987).

As usually defined, the ED50 is the midpoint of the dose-response relation. The term Ki denotes a measure of affinity in units of concentration, obtained from inhibition or displacement. A higher Ki goes with weaker binding.

The subject of test [1] is Mus musculus. The test can be described thus: Antinociceptive activity was determined by tail flick test in mice after subcutaneous administration; IA means inactive at 1,10 or 30.0 mg/kg. In kind it is functional, organism-based. On the set-up: dose 30 mg/kg. The gist of the method: (§1)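 Mice were dosed subcutaneously. Antinociceptive […] is given in mg/kg with 95% confidence limits.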
Background: Hot-plate and tail-flick tests time the reaction to a heat stimulus.

The subject of test [2] is Mus musculus. The test can be described thus: Compound administered subcutaneously was evaluated for antinociceptive activity determined by p-phenylquinone-writhing test in mice. In kind it is functional. The note with it: sc. The gist of the method:
as §1

The subject of test [3] is Mus musculus. The test can be described thus: Compound administered subcutaneously was evaluated for Opioid antagonist activity versus morphine by tail flick antagonism test in mice 95% confidence limits are in brackets. In kind it is functional. The gist of the method: (§2)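 Mouse tail-flick test run against morphine, with test agent given subcutaneously. Antagonist AD50 is given in mg/kg with 95% confidence limits.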

Another test deals with Mu-type opioid receptor (Rattus norvegicus, UniProt P33535). The test can be described thus: Compound administered subcutaneously was evaluated for inhibition constant measured as the displacement of [3H]DAGO from rat brain. The gist of the method:
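Membranes from adult male Sprague-Dawley rat whole brain minus cerebellum, washed in 20 mM potassium phosphate pH 7.4, about 1 mg protein per tube. [³H]DAGO was added from a 2 nM solution. Nonspecific binding was defined with 10 μM naloxone (final). Incubation 45 min at 25 °C, then glass-fibre filtration and scintillation counting. Ki was derived by Cheng–Prusoff.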

The test system of test [4] is Mus musculus. The test can be described thus: Compound administered subcutaneously was evaluated for Opioid antagonist activity versus morphine by tail flick antagonism test in mice. Type of test: functional. Put shortly: as §2
Test [5] relates to Mus musculus. The test can be described thus: Antinociceptive activity was determined by hot plate test in mice after subcutaneous administration;IA means inactive at 1,10 or 30.0 mg/kg. Type of test: functional, organism-based. On the set-up: dose 30 mg/kg. The gist of the method:
as §1

Test [6] concerns Mus musculus. The test can be described thus: Antinociceptive activity was determined by p-phenylquinone-writhing test in mice after subcutaneous administration. The note with it: sc. Type of test: functional. Put shortly: as §1
On the technique in general: An intraperitoneal irritant provokes the stretching counted in writhing tests.

Test [7] concerns Mus musculus. The test can be described thus: Compound administered subcutaneously was evaluated for opioid antagonist activity versus morphine by tail flick antagonism test in mice. In kind it is functional. The gist of the method:
as §2

The subject of test [8] is Mus musculus. The test can be described thus: Antinociceptive activity was determined by hot plate test in mice after subcutaneous administration at 50 mg/kg. In kind it is functional. Put shortly:
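Mouse hot-plate assay with subcutaneous dosing. Activity is reported as percent effect at a single 50 mg/kg dose.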

Test [9] relates to Mus musculus. The test can be described thus: Antinociceptive activity was determined by p-phenylquinone-writhing test in mice after subcutaneous administration; I means inactive at 1,10 or 30.0 mg/kg. Also on record: dose 30 mg/kg. Type of test: functional, organism-based. The gist of the method: as §1
The test system of test [10] is Mus musculus. The test can be described thus: Antinociceptive activity was determined by tail flick test in mice after subcutaneous administration; I means inactive at 1,10 or 30.0 mg/kg. Also on record: dose 30 mg/kg. In kind it is functional, organism-based. Put shortly: as §1

The source made the active and inactive calls. The rule behind the calls is not given here.

Sequence of Mu-type opioid receptor (P33535 whole entry): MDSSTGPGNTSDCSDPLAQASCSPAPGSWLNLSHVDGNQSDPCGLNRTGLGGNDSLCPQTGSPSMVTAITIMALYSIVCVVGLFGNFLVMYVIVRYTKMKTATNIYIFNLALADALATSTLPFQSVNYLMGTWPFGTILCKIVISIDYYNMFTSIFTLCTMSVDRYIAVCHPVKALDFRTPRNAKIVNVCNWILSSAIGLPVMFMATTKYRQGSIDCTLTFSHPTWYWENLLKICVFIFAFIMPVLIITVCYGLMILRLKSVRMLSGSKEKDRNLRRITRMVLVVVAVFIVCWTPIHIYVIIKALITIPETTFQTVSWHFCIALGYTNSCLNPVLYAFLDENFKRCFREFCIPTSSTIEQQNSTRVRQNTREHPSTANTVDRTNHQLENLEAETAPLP

`C=CCN1CC[C@]23c4c5ccc(O)c4O[C@H]2[C@@H](O)C=C[C@H]3[C@H]1C5.Cl` [NALORPHINE HYDROCHLORIDE]: the ED50 result in the test on Mus musculus [1] was “inactive”. Moreover, the ED50 with Mus musculus [2] was 0.6 mg/kg. The compound also came in with an AD50 in the test on Mus musculus [3] of 2.6 mg/kg. In addition, on Mu-type opioid receptor, the inhibitory constant (Ki) came to 2 nM.
For `CC[C@]12CCC[C@H]1N(C)CC=C2c1cccc(O)c1`, in the test on Mus musculus [4], the AD50 worked out at 2.1 mg/kg. Also, the ED50 result in the test with Mus musculus [5] and in the test with Mus musculus [1] was “inactive” in each case. Besides, the ED50 in the test with Mus musculus [6] stood at 35.5 mg/kg. The compound also had a Ki at Mu-type opioid receptor of 84 nM.
The compound `CN1CC=C(c2cccc(O)c2)[C@@]2(C)CCC[C@@H]12` came in with an AD50 in the test on Mus musculus [7] of 1.7 mg/kg. For the same compound, the Effect in the test on Mus musculus [8] was 40%. The ED50 result in the test on Mus musculus [9] and in the test on Mus musculus [10] was “inactive” each time. Besides, the Ki on Mu-type opioid receptor is 81 nM.
